{
  "source": "ChEMBL document CHEMBL4049428",
  "about": "“Exploring Derivatives of Quinazoline Alkaloid l-Vasicine as Cap Groups in the Design and Biological Mechanistic Evaluation of Novel Antitumor Histone Deacetylase Inhibitors” (J Med Chem, 2017)",
  "key": {"HL-60 [1]": {"system": "HL-60", "test": "Induction of mitochondrial membrane potential loss in human HL60 cells at 1 uM measured after 48 hrs by Rh123 dye-based flow cytometric analysis (reference value: 5.6%)", "assay_type": "functional", "outline": "(§1)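 Cells seeded in 6-well plates 2-4 h, then 48 h with compound; Rh-123 1 µM added for the final half hour; cells centrifuged, washed twice in PBS, resuspended in PBS, and Ψm loss quantified by flow cytometry as percentage of cells.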"}, "A549": {"system": "A549", "test": "Cytotoxicity against human A549 cells assessed as growth inhibition at 10 uM after 48 hrs by MTT assay", "assay_type": "functional", "conditions": "A549, 48 h, read-out: GI", "outline": "(§2)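 MTT assay, 48 h exposure; adherent lines seeded 12 h and suspension lines 4 h before compound. Media: RPMI-1640/10% FCS (THP-1, HL-60, Colo-205, Caco-2, A549), DMEM/10% FCS (A549, MIAPaCa-2, MCF-7). MTT 4 h, formazan dissolved in DMSO, absorbance 570 nm. Mean ± S.D of three experiments in triplicate; SAHA 5 µM reference.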"}, "HL-60 [2]": {"system": "HL-60", "test": "Induction of mitochondrial membrane potential loss in human HL60 cells assessed as intact mitochondrial membrane potential at 10 uM measured after 48 hrs by Rh123 dye-based flow cytometric analysis (reference value: 91.3%)", "assay_type": "functional", "outline": "as §1"}, "MOLT-4 [3]": {"system": "MOLT-4", "test": "Induction of reactive oxygen species in human MOLT4 cells at 5 uM measured after 48 hrs by H2DCFDA dye-based flow cytometric analysis (reference value: 1.1%)", "assay_type": "functional"}, "MOLT-4 [4]": {"system": "MOLT-4", "test": "Induction of mitochondrial membrane potential loss in human MOLT4 cells at 10 uM measured after 48 hrs by Rh123 dye-based flow cytometric analysis (reference value: 90.4%)", "assay_type": "functional", "outline": "as §1"}, "MOLT-4 [5]": {"system": "MOLT-4", "test": "Induction of reactive oxygen species in human MOLT4 cells at 0.125 uM measured after 48 hrs by H2DCFDA dye-based flow cytometric analysis (reference value: 1.1%)", "assay_type": "functional"}, "MOLT-4 [6]": {"system": "MOLT-4", "test": "Induction of mitochondrial membrane potential loss in human MOLT4 cells assessed as intact mitochondrial membrane potential at 5 uM measured after 48 hrs by Rh123 dye-based flow cytometric analysis (reference value: 90.4%)", "assay_type": "functional", "outline": "as §1"}, "MIA PaCa-2 [7]": {"system": "MIA PaCa-2", "test": "Cytotoxicity against human MIAPaCa2 cells assessed as growth inhibition at 10 uM after 48 hrs by MTT assay", "assay_type": "functional", "conditions": "MIA PaCa-2, 48 h, read-out: GI", "outline": "as §2"}, "THP-1 [8]": {"system": "THP-1", "test": "Cytotoxicity against human THP1 cells assessed as growth inhibition at 10 uM after 48 hrs by MTT assay", "assay_type": "functional", "conditions": "THP-1, 48 h, read-out: GI", "outline": "as §2"}, "[9]": {"test": "Cytotoxicity against human FR2 cells assessed as growth inhibition after 48 hrs by MTT assay", "assay_type": "ADME, cell-based", "conditions": "FR2, 48 h"}, "HL-60 [10]": {"system": "HL-60", "test": "Induction of mitochondrial membrane potential loss in human HL60 cells assessed as intact mitochondrial membrane potential at 0.125 uM measured after 48 hrs by Rh123 dye-based flow cytometric analysis (reference value: 91.3%)", "assay_type": "functional", "outline": "as §1"}, "Homo sapiens [11]": {"organism": "Homo sapiens", "test": "Inhibition of HDAC in human MOLT4 cells assessed as increase in acetylated H4K5 levels after 48 hrs by Western blot analysis", "assay_type": "cell-based", "outline": "(§3)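 Cells seeded 2-4 h, treated 48 h with graded compound concentrations (SAHA control); histones acid-extracted (HEPES pH 9 buffer, 0.2 N HCl, 1 h on ice), Bradford-normalised, resolved on 18% SDS gels, blotted to PVDF, probed for acetyl-H3K18 and acetyl-H4K5 with H3 and β-actin loading controls; ECL detection.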"}, "Histone deacetylase 4": {"molecular_target": "Histone deacetylase 4 (Homo sapiens, UniProt P56524)", "sequence (P56524 whole entry)": "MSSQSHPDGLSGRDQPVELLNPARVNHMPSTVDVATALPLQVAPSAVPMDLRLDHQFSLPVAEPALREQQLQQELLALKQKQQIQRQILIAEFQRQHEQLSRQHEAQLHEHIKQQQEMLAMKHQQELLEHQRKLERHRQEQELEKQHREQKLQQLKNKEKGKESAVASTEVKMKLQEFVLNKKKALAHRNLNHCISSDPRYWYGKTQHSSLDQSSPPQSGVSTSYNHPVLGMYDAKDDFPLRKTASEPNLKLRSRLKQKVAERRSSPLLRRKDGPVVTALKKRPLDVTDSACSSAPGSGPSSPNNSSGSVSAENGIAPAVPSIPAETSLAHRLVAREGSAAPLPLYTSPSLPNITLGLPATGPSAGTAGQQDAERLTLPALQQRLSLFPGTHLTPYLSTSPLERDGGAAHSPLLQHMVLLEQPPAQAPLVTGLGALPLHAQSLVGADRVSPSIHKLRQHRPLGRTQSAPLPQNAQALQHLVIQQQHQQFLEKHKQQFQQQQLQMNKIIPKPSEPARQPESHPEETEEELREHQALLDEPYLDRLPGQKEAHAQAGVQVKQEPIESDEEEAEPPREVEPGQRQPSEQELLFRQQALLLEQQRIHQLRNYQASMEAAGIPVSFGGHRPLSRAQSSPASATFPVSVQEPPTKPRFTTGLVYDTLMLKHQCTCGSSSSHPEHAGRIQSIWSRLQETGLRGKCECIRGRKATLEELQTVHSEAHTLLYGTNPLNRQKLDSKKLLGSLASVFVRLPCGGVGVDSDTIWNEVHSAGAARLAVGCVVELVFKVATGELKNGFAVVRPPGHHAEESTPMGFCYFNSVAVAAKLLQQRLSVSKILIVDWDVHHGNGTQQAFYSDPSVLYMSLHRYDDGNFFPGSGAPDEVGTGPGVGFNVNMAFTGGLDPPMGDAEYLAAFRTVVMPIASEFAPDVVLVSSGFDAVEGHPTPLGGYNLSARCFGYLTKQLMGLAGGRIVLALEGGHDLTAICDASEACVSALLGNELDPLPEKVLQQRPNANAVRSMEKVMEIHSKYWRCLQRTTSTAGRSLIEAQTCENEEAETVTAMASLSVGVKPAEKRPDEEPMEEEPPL", "test": "Inhibition of HDAC 4 in human HeLa nuclear extract using fluorogenic HDAC class 2A substrate measured after 60 mins by fluorometric analysis"}, "Homo sapiens [12]": {"organism": "Homo sapiens", "test": "Inhibition of HDAC in human HL60 cells assessed as increase in acetylated H4K5 levels after 48 hrs by Western blot analysis", "assay_type": "cell-based", "outline": "as §3"}, "MOLT-4 [13]": {"system": "MOLT-4", "test": "Induction of mitochondrial membrane potential loss in human MOLT4 cells at 1 uM measured after 48 hrs by Rh123 dye-based flow cytometric analysis (reference value: 9.6%)", "assay_type": "functional", "outline": "as §1"}, "[14]": {"molecular_target": "Polyamine deacetylase HDAC10 (Homo sapiens, UniProt Q969S8)", "sequence (Q969S8 whole entry)": "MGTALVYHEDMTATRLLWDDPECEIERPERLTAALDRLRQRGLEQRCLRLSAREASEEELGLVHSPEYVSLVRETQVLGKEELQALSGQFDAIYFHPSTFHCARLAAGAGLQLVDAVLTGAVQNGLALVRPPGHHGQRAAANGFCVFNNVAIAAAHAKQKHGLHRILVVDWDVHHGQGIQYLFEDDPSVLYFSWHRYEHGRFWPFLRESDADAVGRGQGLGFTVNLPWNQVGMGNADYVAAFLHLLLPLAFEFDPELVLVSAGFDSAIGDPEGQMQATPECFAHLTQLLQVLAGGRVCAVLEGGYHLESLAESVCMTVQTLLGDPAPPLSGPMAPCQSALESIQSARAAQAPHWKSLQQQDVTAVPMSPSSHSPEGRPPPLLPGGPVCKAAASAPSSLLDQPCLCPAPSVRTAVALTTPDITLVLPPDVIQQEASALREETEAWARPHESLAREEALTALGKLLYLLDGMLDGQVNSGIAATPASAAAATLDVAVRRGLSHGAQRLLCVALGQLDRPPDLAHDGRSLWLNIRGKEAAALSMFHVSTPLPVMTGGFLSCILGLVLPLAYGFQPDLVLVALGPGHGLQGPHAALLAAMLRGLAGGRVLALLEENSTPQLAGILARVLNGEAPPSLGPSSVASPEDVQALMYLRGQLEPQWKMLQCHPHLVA", "test": "Inhibition of HDAC 10 in human HeLa nuclear extract measured after 60 mins by fluorometric analysis"}, "HL-60 [15]": {"system": "HL-60", "test": "Cytotoxicity against human HL60 cells assessed as growth inhibition after 48 hrs by MTT assay", "assay_type": "functional, cell-based", "conditions": "HL-60, 48 h"}, "MCF-10A": {"system": "MCF-10A", "test": "Cytotoxicity against human MCF10A cells assessed as growth inhibition after 48 hrs by MTT assay", "assay_type": "ADME, cell-based"}, "MOLT-4 [16]": {"system": "MOLT-4", "test": "Induction of mitochondrial membrane potential loss in human MOLT4 cells at 0.125 uM measured after 48 hrs by Rh123 dye-based flow cytometric analysis (reference value: 9.6%)", "assay_type": "functional", "outline": "as §1"}, "HL-60 [17]": {"system": "HL-60", "test": "Induction of mitochondrial membrane potential loss in human HL60 cells at 5 uM measured after 48 hrs by Rh123 dye-based flow cytometric analysis (reference value: 5.6%)", "assay_type": "functional", "outline": "as §1"}, "Histone deacetylase 5": {"molecular_target": "Histone deacetylase 5 (Homo sapiens, UniProt Q9UQL6)", "sequence (Q9UQL6 whole entry)": "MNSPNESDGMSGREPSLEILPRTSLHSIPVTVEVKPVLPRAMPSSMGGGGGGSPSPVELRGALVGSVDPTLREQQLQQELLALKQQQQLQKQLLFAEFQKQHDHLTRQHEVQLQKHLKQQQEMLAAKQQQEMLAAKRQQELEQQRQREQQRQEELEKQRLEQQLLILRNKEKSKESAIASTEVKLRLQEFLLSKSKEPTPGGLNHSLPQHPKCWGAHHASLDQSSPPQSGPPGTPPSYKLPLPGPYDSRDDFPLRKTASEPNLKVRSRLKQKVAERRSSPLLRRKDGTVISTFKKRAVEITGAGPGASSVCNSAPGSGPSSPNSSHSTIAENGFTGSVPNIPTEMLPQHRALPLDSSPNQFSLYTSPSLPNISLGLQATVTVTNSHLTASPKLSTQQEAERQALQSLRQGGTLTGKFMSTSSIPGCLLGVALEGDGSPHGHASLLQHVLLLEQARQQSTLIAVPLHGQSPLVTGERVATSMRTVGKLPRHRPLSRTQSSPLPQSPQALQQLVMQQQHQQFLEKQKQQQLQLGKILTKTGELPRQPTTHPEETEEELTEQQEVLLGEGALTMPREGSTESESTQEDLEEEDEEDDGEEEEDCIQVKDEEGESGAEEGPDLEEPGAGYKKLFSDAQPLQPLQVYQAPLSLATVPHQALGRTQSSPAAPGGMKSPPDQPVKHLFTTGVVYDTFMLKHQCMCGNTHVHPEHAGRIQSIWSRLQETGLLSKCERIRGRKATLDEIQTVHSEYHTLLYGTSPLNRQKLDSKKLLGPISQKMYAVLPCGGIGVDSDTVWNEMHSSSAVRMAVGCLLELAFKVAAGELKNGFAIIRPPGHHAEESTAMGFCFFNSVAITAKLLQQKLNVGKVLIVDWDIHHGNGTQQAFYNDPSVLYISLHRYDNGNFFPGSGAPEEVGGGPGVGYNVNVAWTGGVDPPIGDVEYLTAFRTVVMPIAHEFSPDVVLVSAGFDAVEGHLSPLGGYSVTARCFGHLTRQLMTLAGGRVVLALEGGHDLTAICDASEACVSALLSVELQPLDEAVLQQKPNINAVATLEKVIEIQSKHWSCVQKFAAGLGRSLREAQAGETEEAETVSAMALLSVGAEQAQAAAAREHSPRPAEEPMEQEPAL", "test": "Inhibition of HDAC 5 in human HeLa nuclear extract using fluorogenic HDAC class 2A substrate measured after 60 mins by fluorometric analysis"}, "HL-60 [18]": {"system": "HL-60", "test": "Induction of reactive oxygen species in human HL60 cells at 5 uM measured after 48 hrs by H2DCFDA dye-based flow cytometric analysis (reference value: 0.4%)", "assay_type": "functional"}, "Homo sapiens [19]": {"organism": "Homo sapiens", "test": "Inhibition of HDAC in human MOLT4 cells assessed as increase in acetylated H3K18 levels after 48 hrs by Western blot analysis", "assay_type": "cell-based", "outline": "as §3"}, "THP-1 [20]": {"system": "THP-1", "test": "Antimigratory activity in human THP1 cells at 0.125 uM after 48 hrs by wound healing assay", "assay_type": "functional, cell-based", "outline": "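THP-1 cells seeded at high density, attached overnight; monolayer scratched with a pipette tip, debris removed by PBS washes, then test compound added after wounding. Incubated 48 h under standard culture conditions (37°C, 5% CO2); wound images taken at various intervals from time zero.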"}, "MIA PaCa-2 [21]": {"system": "MIA PaCa-2", "test": "Cytotoxicity against human MIAPaCa2 cells assessed as growth inhibition after 48 hrs by MTT assay", "assay_type": "functional, cell-based", "conditions": "MIA PaCa-2, 48 h", "outline": "as §2"}, "PC-3": {"system": "PC-3", "test": "Cytotoxicity against human PC3 cells assessed as growth inhibition after 48 hrs by MTT assay", "assay_type": "functional, cell-based", "conditions": "PC-3, 48 h"}, "Homo sapiens [22]": {"organism": "Homo sapiens", "test": "Inhibition of HDAC in human HL60 cells assessed as increase in acetylated H3K18 levels after 48 hrs by Western blot analysis", "assay_type": "cell-based", "outline": "as §3"}, "MOLT-4 [23]": {"system": "MOLT-4", "test": "Induction of autophagy in human MOLT4 cells assessed as acidic vacuole formation in cytoplasm at 10 uM after 48 hrs by acridine orange dye-based fluorescent microscopic analysis", "assay_type": "functional, cell-based", "outline": "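Cells treated 48 h with a range of compound concentrations, SAHA 1.0 µM as positive control; acridine orange 1 µg/ml added 15 min before end at 37°C; cells washed in PBS and acidic vacuoles viewed by fluorescence microscopy.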"}, "P388": {"system": "P388", "test": "Antitumor activity against mouse P388 cells implanted in CDF1 mouse assessed as increase in median survival time at 50 mg/kg, ip administered for 9 consecutive days", "assay_type": "functional", "outline": "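P388 leukemia cells were harvested from 6–7-day-old ascites grown in the peritoneum of female DBA/2 mice. Female CDF1 mice (18–23 g) received 5×10^5 cells i.p. on day 0. Next day they were randomized into groups of 7 and dosed i.p. daily for 9 consecutive days; controls got 0.2 ml normal saline. Mortality was followed to day 18, with median survival time and %T/C calculated.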"}},
  "note": "Activity calls are given as the source filed them. No cut-off for these calls is given here.",
  "data": [
    {"smiles": "O=C(CCCCCCC(=O)Nc1ccccc1CN1CC[C@H](O)C1)NO", "values": [
      {"measurement": "Activity", "setting": "HL-60 [1]", "value": 6.2, "unit": "%"},
      {"measurement": "inhibition of growth at 10 µM", "setting": "A549", "value": 84, "unit": "%"},
      {"measurement": "Activity", "setting": "HL-60 [2]", "value": 54.7, "unit": "%"},
      {"measurement": "Activity", "setting": "MOLT-4 [3]", "value": 1.9, "unit": "%"},
      {"measurement": "Activity", "setting": "MOLT-4 [4]", "value": 32.5, "unit": "%"},
      {"measurement": "Activity", "setting": "MOLT-4 [5]", "value": 1.3, "unit": "%"},
      {"measurement": "Activity", "setting": "MOLT-4 [6]", "value": 42.5, "unit": "%"},
      {"measurement": "inhibition of growth at 10 µM", "setting": "MIA PaCa-2 [7]", "value": 93, "unit": "%"},
      {"measurement": "inhibition of growth at 10 µM", "setting": "THP-1 [8]", "value": 94, "unit": "%"},
      {"measurement": "IC50", "setting": "[9]", "value": 23, "unit": "µM"},
      {"measurement": "Activity", "setting": "HL-60 [10]", "value": 89, "unit": "%"},
      {"measurement": "inhibition", "setting": "Homo sapiens [11]", "value": "Dose-dependent effect"},
      {"measurement": "IC50", "setting": "Histone deacetylase 4", "value": 7.12, "unit": "µM"},
      {"measurement": "inhibition", "setting": "Homo sapiens [12]", "value": "Dose-dependent effect"},
      {"measurement": "Activity", "setting": "MOLT-4 [13]", "value": 4.9, "unit": "%"},
      {"measurement": "IC50", "setting": "[14]", "value": "> 10", "unit": "µM"},
      {"measurement": "IC50", "setting": "HL-60 [15]", "value": 1, "unit": "µM"},
      {"measurement": "IC50", "setting": "MCF-10A", "value": 37, "unit": "µM"},
      {"measurement": "Activity", "setting": "MOLT-4 [16]", "value": 2.4, "unit": "%"},
      {"measurement": "Activity", "setting": "HL-60 [17]", "value": 12.1, "unit": "%"},
      {"measurement": "IC50", "setting": "Histone deacetylase 5", "value": 5.39, "unit": "µM"},
      {"measurement": "Activity", "setting": "HL-60 [18]", "value": 0, "unit": "%"},
      {"measurement": "inhibition", "setting": "Homo sapiens [19]", "value": "Dose-dependent effect"},
      {"measurement": "Activity", "setting": "THP-1 [20]", "value": "Active"},
      {"measurement": "IC50", "setting": "MIA PaCa-2 [21]", "value": 1, "unit": "µM"},
      {"measurement": "IC50", "setting": "PC-3", "value": 19, "unit": "µM"},
      {"measurement": "inhibition", "setting": "Homo sapiens [22]", "value": "Dose-dependent effect"},
      {"measurement": "Activity", "setting": "MOLT-4 [23]", "value": "Active"},
      {"measurement": "T/C", "setting": "P388", "value": 92.47, "unit": "%"}
    ]}
  ]
}
